Screening results deposited in PubChem BioAssay by The Scripps Research Institute Molecular Screening Center.
rCAG RNA binder – binds r(CAG) RNA repeats | r(CAG) RNA repeat, TO-PRO-1 dye displacement fluorescence | inhibition, % at 3 µM | actives 1.3% (n = 370,000) | AID 651821;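 active means inhibition above the plate cutoff, the mean of all test compounds on that plate plus 3 SD, cut at about 35% in these data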;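 further: 0% = DMSO alone and 100% = 100 µM mitoxantrone as full dye displacement; higher means more dye released from RNA so lower well fluorescence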
PRMT1 FP inh – inhibitors of human PRMT1 | Q99873 | recombinant PRMT1, activity-based probe fluorescence polarization | inhibition, % at 2.79 µM | actives 1.3% (n = 370,000);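 active means inhibition above about 21% made by adding two undisclosed values, limit read from the data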
TCR-CD3 inh – blocks the human TCR-CD3 interaction; actives 0.37% (n = 360,000); TAMRA-labeled TCR probe fluorescence, biochemical; inhibition, % at 9.4 µM; AID 651800; in the data active means inhibition above about 19%;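 further: recombinant mutant TCR 2C K166C tagged with TAMRA read by polarization; 0% = receptor in buffer alone and 100% = receptor with positive control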
SIAE inh – inhibitors of human sialic acid acetylesterase SIAE; SIAE FP-Rh probe binding, fluorescence polarization; actives 0.69% (n = 370,000); inhibition, % at 9.66 µM; Q9HAT2;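 active means inhibition above a cutoff: mean of compounds within the control limits plus 3 SD of those, cut at about 17% in these data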;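 further: 0% = plate median of compound wells and 100% = probe without SIAE protein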
Target sequence (Q9HAT2 whole entry, looked up): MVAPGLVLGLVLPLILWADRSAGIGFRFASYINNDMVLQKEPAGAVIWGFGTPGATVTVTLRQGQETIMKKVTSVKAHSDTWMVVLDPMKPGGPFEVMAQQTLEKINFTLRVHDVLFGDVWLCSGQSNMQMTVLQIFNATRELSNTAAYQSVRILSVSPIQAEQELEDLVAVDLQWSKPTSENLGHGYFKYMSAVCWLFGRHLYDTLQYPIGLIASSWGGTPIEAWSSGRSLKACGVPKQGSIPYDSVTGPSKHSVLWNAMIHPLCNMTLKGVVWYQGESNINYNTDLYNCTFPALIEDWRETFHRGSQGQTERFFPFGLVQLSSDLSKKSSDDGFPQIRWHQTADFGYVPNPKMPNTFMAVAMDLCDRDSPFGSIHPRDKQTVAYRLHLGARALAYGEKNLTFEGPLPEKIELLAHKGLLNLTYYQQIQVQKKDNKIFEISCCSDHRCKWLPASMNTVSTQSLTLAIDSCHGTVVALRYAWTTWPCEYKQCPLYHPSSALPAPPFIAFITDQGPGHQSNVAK
ABHD4 inh – inhibits mouse alpha/beta hydrolase domain 4 | Q8VD66 | purified mABHD4, FP-Rh probe fluorescence polarization | inhibition, % at 8.92 µM | actives 0.54% (n = 370,000) | AID 720543;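 active means inhibition exceeding the mean over every tested compound plus 3 SD, cut at about 30% in these data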;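 further: 0% = plate median of compound wells and 100% = S159A mutant with DMSO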
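Doses – 8.92 µM, single dose · Material – wild-type mouse ABHD4 protein · Replication – single well per compound (singlicate) · Measure – percent inhibition of probe binding, normalized to plate controls · Schedule – 45 min compound pre-incubation plus 60 min probe step, 25 °C · Detection – fluorescence polarization with parallel and perpendicular emission, 525/598 nm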
PRMT1 confirm – PRMT1 (human) inhibition, FP confirmation; shares compounds with PRMT1 FP inh; recombinant His-PRMT1, activity-based probe fluorescence polarization; inhibition, % at 2.79 µM; actives 42% (n = 3,300);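 active means mean inhibition across replicates above the hit cutoff derived for the earlier primary screen, cut at about 22% in these data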
Active calls of the source: *; . = no result given. Rows were chosen to be rich in hits. Some 3.3% of all compounds tested hit in one or more screens of this group.

SMILES	rCAG RNA binder	PRMT1 FP inh	TCR-CD3 inh	SIAE inh	ABHD4 inh	PRMT1 confirm
Cc1ccc(-c2c3c(nc4sc(C(N)=O)c(N)c24)CCCC3)o1	10	32*	-5	3	18	3
CC1C(=O)N(Cc2cn(CCC3OCCCO3)nn2)CCS(=O)(=O)N1Cc1ccc(-c2ccc(F)nc2)cc1 (stereo unspecified)	3	55*	-8	-2	5	-3
COC(=O)C[C@H]1CC[C@@H]2[C@H](COc3ccc(NC(=O)c4cnccn4)cc3C(=O)N2C)O1	1	-1	.	9	4	.
CS(=O)(=O)c1ccccc1C(=O)Nc1ccc(-c2nc3ccccc3[nH]2)cc1	3	-2	0	1	-4	.
COC(=O)[C@@H]1N=C(c2ccc(OC)cc2)O[C@]12C(=O)N(Cc1cn(-c3ccccc3)nn1)c1cccc(Cl)c12	11	0	.	-1	-9	.
Oc1cc2c(cc1O)C(c1ccccc1)CNCC2 (stereo unspecified)	3	9	-6	0	4	.
CC[C@@H]1C=C(C(=O)O)[C@H](c2ccc(C)cc2)N1S(=O)(=O)c1ccc(C)cc1	9	1	-4	-5	-2	.
O=C(CSc1nccn(-c2ccc(F)c(Cl)c2)c1=O)NC1CCCC1	2	32*	4	7	-2	39*
O=C(/C=C/c1ccccc1)CCN1CCCCC1	1	25*	-1	-3	7	50*
COc1ccc(C2=NS(=O)(=O)N(C)C(C(=O)Nc3ccc(F)cc3F)=C2)cc1	6	85*	0	3	-5	5
COc1cccc(-c2cc3nc(-c4ccco4)cc(N4CCN(C(C)=O)CC4)n3n2)c1	.	50*	.	-16	-3	16
O=C(Nc1ccc(F)cc1F)C1CCN(c2nnc(-n3cccc3)s2)CC1	4	-2	.	-1	-3	.
Cc1ccc(C(=O)O)cc1[N+](=O)[O-]	2	1	15	-5	-3	.
O=C(OCC(=O)c1ccco1)c1ccc2ncsc2c1	7	46*	-9	-2	-10	4
CCCCOCCCNC(=O)C[C@H]1C(=O)N(Cc2ccc(OC)cc2)C2=CCCCC[C@@]21C(=O)OC	-1	2	.	-3	-1	.
CSCC[C@H](CO)NC(=O)[C@H]1O[C@@H](n2cnc3c(N)ncnc32)[C@H](O)[C@@H]1O	0	-9	3	7	6	.
O=C(O)CSC1CC(=O)N(c2ccc(F)cc2)C1=O (stereo unspecified)	2	26*	-2	-4	-10	1
CN(C)c1ccc(N2C(=O)CC(Sc3ccccc3C(=O)O)C2=O)cc1 (stereo unspecified)	1	82*	-1	14	20	43*
O=C(O)c1cc(S(=O)(=O)N2CCN(S(=O)(=O)c3ccccc3)CC2)ccc1Cl	0	2	-2	2	6	.
CCN1C(=O)[C@H]2[C@H]3CN=C(SCC(=O)c4ccccc4)N3[C@@](C)(C(=O)OC)[C@H]2C1=O	4	83*	2	7	-4	73*
CCCCCCCCNS(=O)(=O)CC1NCc2cc(F)ccc21 (stereo unspecified)	6	-3	.	0	-18	.
C[C@H]1C(=O)[C@]23C[C@H]1CC[C@H]2[C@]1(C)[C@@H](O)CC[C@@](C)(C(=O)O)[C@H]1C[C@@H]3O	1	0	.	0	2	.
CC(=O)NC1=NC(=O)/C(=C/c2cc(C)n(-c3ccc(NC(C)=O)cc3)c2C)S1	15	32*	1	-6	-1	-9
CCCCN=Cc1sc2ccc(OCC)cc2c1O	-1	30*	5	3	-2	32*
CCC(Oc1ccccc1)C(=O)Nc1nc2ccccc2[nH]1 (stereo unspecified)	3	26*	-6	-4	7	21
CC(C)NC(=S)NNc1nc2ccccc2s1	7	60*	-3	0	10	57*
CCOc1ccc(N2C(=O)CC(NCCc3ccncc3)C2=O)cc1 (stereo unspecified)	1	58*	-2	-2	0	0
